Results from different studies.
Read-out: cell growth or viability

Compound | cell line | assay | conditions | endpoint | value
COC(=O)c1c(C)ncn1CC(c1cn(C)c2ccccc12)c1cn(C)c2ccccc12 | HaCaT | MTS | 20 µM, 24 h | inhibition | 12.6%
Cc1cc(C)cc(COc2cc3c(cc2OCc2cc(C)cc(C)c2)[C@H]2C[C@](O)(Cc4cn(Cc5cc(C(F)(F)F)cc(C(F)(F)F)c5)nn4)C[C@H](C)N2CC3)c1 | ASPC1 | MTT | – | IC50 | 836 nM
CC(C)=CCC[C@](C)(O)[C@H]1CC[C@]2(C)[C@@H]1[C@H](O)C[C@@H]1[C@@]3(C)CC[C@H](O[C@@H]4O[C@H](CO)[C@@H](O)[C@H](O)[C@H]4O[C@@H]4O[C@H](CO)[C@@H](O)[C@H](O)[C@H]4O)C(C)(C)[C@@H]3CC[C@]12C | NCI-H358 | MTT | 72 h | IC20 | > 100000 nM
CN1C[C@H](C(=O)N[C@]2(C)O[C@@]3(O)[C@@H]4CCCN4C(=O)[C@H](Cc4ccccc4)N3C2=O)C[C@@H]2c3cccc4[nH]cc(c34)C[C@H]21 | WI-38 | MTT | 72 h | EC50 | 80000 nM
Cc1cc(C)cc(COc2cc3c(cc2OCc2cc(C)cc(C)c2)[C@H]2C[C@](O)(Cc4cn(CCOCCOCCOCC(=O)N[C@H](C(=O)N5C[C@H](O)C[C@H]5C(=O)NCc5ccc(-c6scnc6C)cc5)C(C)(C)C)nn4)C[C@H](C)N2CC3)c1 | ASPC1 | MTT | – | IC50 | 730 nM
CC(C)C[C@H](NC(=O)[C@H](Cc1ccccc1)NC(=O)c1cnccn1)B(O)O | HCC1569 | ATP luminescence | – | IC50 | 4.9 nM
Cc1cc(C)cc(COc2cc3c(cc2OCc2cc(C)cc(C)c2)[C@H]2C[C@](O)(Cc4cn(CC5CC5)nn4)C[C@H](C)N2CC3)c1 | ASPC1 | MTT | – | IC50 | 612 nM
C[C@@H](Oc1cc(-c2cnn(C3CCNCC3)c2)cnc1N)c1c(Cl)ccc(F)c1Cl | KARPAS-299 | MTT | 1 µg/mL, 72 h | inhibition | 85.2%
COc1cc(Nc2nccc(-c3cnn4nc(OC)ccc34)n2)cc(C(F)(F)F)c1 | HCC1569 | ATP luminescence | – | IC50 | > 3000 nM
Cc1cc(C)cc(COc2cc3c(cc2OCc2cc(C)cc(C)c2)[C@H]2C[C@](O)(Cc4cn(Cc5ccc(Cl)c(Cl)c5)nn4)C[C@H](C)N2CC3)c1 | ASPC1 | MTT | – | IC50 | 606 nM
Cc1cc(Nc2ncc(Cl)c(Nc3ccccc3S(=O)(=O)C(C)C)n2)c(OC(C)C)cc1C1CCNCC1 | KARPAS-299 | MTT | 0.06173 µg/mL, 72 h | inhibition | 62.4%
CCOC(=O)c1c(C)ncn1CC(c1cn(C)c2ccc([N+](=O)[O-])cc12)c1cn(C)c2ccc([N+](=O)[O-])cc12 | HaCaT | MTS | 20 µM, 24 h | inhibition | 3.7%
COc1cc(-c2ccc(-c3ccc(C(=N)N)nc3)s2)cc(OC)c1OC | SNB-19 | SRB | – | GI50 | 4730 nM
